Data set [1] relates to HepG2. Put plainly: Cell cycle arrest in human HepG2 cells assessed as accumulation at G2-phase at 8 uM after 48 hrs by propidium iodide staining based flow cytometry (reference value: 19.04%). The class given is functional.
In data set [2] the test system is HepG2. The data set is described as follows: Induction of apoptosis in human HepG2 cells assessed as necrotic cells at 10 uM after 24 hrs by Annexin V-FITC/ propidium iodide staining based flow cytometry (reference value: 0.28%). The class given is functional.
Data set [3] concerns HepG2. The data set is described as follows: Upregulation of p21 protein expression in human HepG2 cells at 6 to 10 uM after 12 hrs by Western blot analysis. It is filed as functional, cell-based. In outline:
(§1)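 HepG2 cell lysates after compound treatment analyzed by western blot for the target protein, compared with untreated negative control.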

Data set [4] has as its system HepG2. Put plainly: Cell cycle arrest in human HepG2 cells assessed as accumulation at G1-phase at 6 uM after 48 hrs by propidium iodide staining based flow cytometry (reference value: 50.47%). The class given is functional.
In data set [5] the test system is HepG2. The data set is described as follows: Cell cycle arrest in human HepG2 cells assessed as accumulation at G1-phase at 10 uM after 48 hrs by propidium iodide staining based flow cytometry (reference value: 50.47%). It is filed as functional.
The test system of data set [6] is HepG2. The data set is described as follows: Cell cycle arrest in human HepG2 cells assessed as accumulation at S-phase at 6 uM after 48 hrs by propidium iodide staining based flow cytometry (reference value: 30.49%). The class given is functional.
For data set [7], the system named is HepG2. The data set is described as follows: Induction of intracellular calcium level in human HepG2 cells at 6 to 10 uM after 24 hrs by Fluo3-AM staining based fluorescence microscopic method. It is filed as functional, cell-based.
Data set [8] deals with HepG2. The data set is described as follows: Cell cycle arrest in human HepG2 cells assessed as accumulation at G2/M phase after 48 hrs by propidium iodide staining based flow cytometry. It is filed as functional.
Data set [9] relates to HepG2. The data set is described as follows: Induction of apoptosis in human HepG2 cells assessed as late apoptotic cells at 8 uM after 24 hrs by Annexin V-FITC/ propidium iodide staining based flow cytometry (reference value: 1.91%). The class given is functional.
For data set [10], the system named is HepG2. Put plainly: Upregulation of Bax protein expression in human HepG2 cells at 6 to 10 uM after 12 hrs by Western blot analysis. The class given is functional, cell-based. In short, it runs like this: as §1
The subject of data set [11] is HepG2. The data set is described as follows: Induction of apoptosis in human HepG2 cells assessed as necrotic cells at 8 uM after 24 hrs by Annexin V-FITC/ propidium iodide staining based flow cytometry (reference value: 0.28%). It is filed as functional.
For data set [12], the system named is HepG2. The data set is described as follows: Upregulation of caspase-3 protein expression in human HepG2 cells at 6 to 10 uM after 12 hrs by Western blot analysis. It is filed as functional, cell-based. In outline:
as §1

Data set [13] has as its system HepG2. Put plainly: Cell cycle arrest in human HepG2 cells assessed as accumulation at G2-phase at 6 uM after 48 hrs by propidium iodide staining based flow cytometry (reference value: 19.04%). The class given is functional.
Data set [14] relates to HepG2. The data set is described as follows: Downregulation of CDC25C protein expression in human HepG2 cells at 6 to 10 uM after 12 hrs by Western blot analysis. The class given is functional, cell-based.
Data set [15] relates to HepG2. Put plainly: Upregulation of p53 protein expression in human HepG2 cells at 8 uM after 12 hrs by Western blot analysis. It is filed as functional, cell-based.
The subject of data set [16] is HepG2. The data set is described as follows: Induction of apoptosis in human HepG2 cells assessed as morphological changes at 6 to 10 uM after 12 hrs by […] staining based fluorescence microscopic method. The class given is functional, cell-based. In short, it runs like this:
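HepG2 cells treated for 12 h, stained with Hoechst 33258 and viewed by fluorescence microscopy for nuclear blue fluorescence and apoptotic morphology, compared with untreated cells.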

Data set [17] deals with Mus musculus. Put plainly: Upregulation of p53 protein expression in tumor tissues of Balb/c nude mouse xenografted with human NCI-H460 cells at 25 to 50 mg/kg, ip bid for 13 days measured on day 14 by Western blot analysis. The class given is functional, organism-based. In outline: (§2)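 Tumors from NCI-H460 xenografted BALB/c nude mice (25 or 50 mg/kg, vehicle 5% DMSO in saline) collected at day 14; protein levels in tumor tissue determined by western blot versus vehicle control.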

Data set [18] deals with HepG2. Put plainly: Downregulation of CDK1 protein expression in human HepG2 cells at 6 to 10 uM after 12 hrs by Western blot analysis. It is filed as functional, cell-based.
The subject of data set [19] is HepG2. Put plainly: Upregulation of PARP protein expression in human HepG2 cells at 6 to 10 uM after 12 hrs by Western blot analysis. The class given is functional, cell-based. In short, it runs like this:
as §1

Data set [20] concerns HepG2. The data set is described as follows: Induction of apoptosis in human HepG2 cells assessed as pycnosis at 6 to 10 uM after 12 hrs by acridine orange/ethidium bromide staining based fluorescence microscopic method. The class given is functional, cell-based. In outline:
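HepG2 cells stained with acridine orange/ethidium bromide and examined by fluorescence microscopy; nuclei scored as yellow/green or orange, with pycnosis, membrane blebbing and cell budding taken as apoptotic morphology.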

Data set [21] concerns Mus musculus. The data set is described as follows: Upregulation of Bax protein expression in tumor tissues of Balb/c nude mouse xenografted with human NCI-H460 cells at 25 to 50 mg/kg, ip bid for 13 days measured on day 14 by Western blot analysis. The class given is functional, organism-based. In short, it runs like this:
as §2

The subject of data set [22] is HepG2. The data set is described as follows: Induction of apoptosis in human HepG2 cells assessed as early apoptotic cells at 6 uM after 24 hrs by Annexin V-FITC/ propidium iodide staining based flow cytometry (reference value: 6.5%). It is filed as functional.
The subject of data set [23] is HepG2. Put plainly: Induction of apoptosis in human HepG2 cells assessed as necrotic cells at 6 uM after 24 hrs by Annexin V-FITC/ propidium iodide staining based flow cytometry (reference value: 0.28%). It is filed as functional.
In data set [24] the test system is HepG2. Put plainly: Induction of apoptosis in human HepG2 cells after 24 hrs by Annexin V-FITC/ propidium iodide staining based flow cytometry. The class given is functional, cell-based.
For data set [25], the system named is Mus musculus. The data set is described as follows: Toxicity in Balb/c nude mouse xenografted with human Bel7404 cells assessed as change in body weight at 25 to 50 mg/kg, ip bid for 20 days. It is filed as organism-based. The following applies: in vivo, 480 h.
For the next data set, the system named is BEL-7404 tumor cell line. Put plainly: Cell cycle arrest in human Bel7404 cells assessed as accumulation at S-phase at 9 uM after 48 hrs by propidium iodide staining based flow cytometry (reference value: 22%). The class given is functional.
For data set [26], the system named is Mus musculus. The data set is described as follows: Downregulation of APAF-1 protein expression in tumor tissues of Balb/c nude mouse xenografted with human Bel7404 cells at 25 to 50 mg/kg, ip bid for 20 days measured on day 21 by Western blot analysis. It is filed as functional, organism-based.

Calls of active or inactive are those of the source. No cut-off for these calls is given here.

`O=c1[nH]c2ccccc2cc1-c1nc2cc(Cl)ccc2[nH]1`: the Activity with HepG2 [1] is 39.71%; in the data set with HepG2 [2] it was 0.45%; in the data set with HepG2 [4] it was 41.52%; in the data set with HepG2 [5], 23.66%; in the data set with HepG2 [6], 29.48%; with HepG2 [8], “Dose-dependent effect”. Also, the Activity in the data set with HepG2 [9] is 10.42%; in the data set with HepG2 [11], 0.32%; with HepG2 [13], 39%; with HepG2 [22] it was 20.22%; in the data set on HepG2 [23] it was 0.76%; with HepG2 [24], “Dose-dependent effect”. In addition, the result in the data set on HepG2 [3], with HepG2 [7], with HepG2 [10], in the data set on HepG2 [12], with HepG2 [14] and in the data set with HepG2 [15] was Active. Moreover, the result in the data set on HepG2 [16], in the data set on Mus musculus [17], with HepG2 [18], with HepG2 [19], with HepG2 [20] and in the data set on Mus musculus [21] was Active.

Regarding `O=c1[nH]c2cc3c(cc2cc1-c1nc2cc(Cl)ccc2[nH]1)OCO3`, the Activity result was “Non-Toxic” in the data set on Mus musculus [25] and 23.66% in the data set on BEL-7404 tumor cell line. Further, in the data set on Mus musculus [26], the outcome was Active.
